Converted amounts (≈) assume the structure as drawn.
What was measured:
[1] = system: Escherichia coli; test: In vitro antibacterial activity against Escherichia coli A 15119; assay type: functional
[2] = system: Pseudomonas aeruginosa; test: Compound was tested in vitro for its antibacterial activity (minimum inhibitory concentration, MIC) against Pseudomonas aeruginosa A 9843; assay type: functional
[3] = system: Staphylococcus aureus; test: In vitro antibacterial activity against Staphylococcus aureus A 24227; assay type: functional
[4] = system: Morganella morganii; test: In vitro antibacterial activity against Morganella morganii A 15153; assay type: functional
[5] = system: Serratia marcescens; test: In vitro antibacterial activity (minimum inhibitory concentration) against Serratia marcescens A 20019.; assay type: functional
[6] = system: Bacteroides fragilis; test: Compound was tested in vitro for its antibacterial activity (minimum inhibitory concentration) against Bacteroides fragilis A 22862.; assay type: functional; conditions: A22862
[7] = system: Haemophilus influenzae; test: In vitro antibacterial activity against Haemophilus influenzae A 21515; assay type: functional
[8] = system: Enterococcus faecalis; test: In vitro antibacterial activity against Enterococcus faecalis A 9809; assay type: functional
[9] = system: Proteus mirabilis; test: In vitro antibacterial activity (minimum inhibitory concentration, MIC) against Proteus mirabilis A 9900; assay type: functional
[10] = system: Streptococcus pneumoniae; test: In vitro antibacterial activity against Streptococcus pneumoniae A 9585; assay type: functional
[11] = system: Enterobacter cloacae; test: In vitro antibacterial activity against Enterobacter cloacae A 9656; assay type: functional
[12] = system: Klebsiella pneumoniae; test: In vitro antibacterial activity against Klebsiella pneumoniae A 9664; assay type: functional
[13] = system: Staphylococcus aureus; test: In vitro antibacterial activity (minimum inhibitory concentration, MIC) against Staphylococcus aureus A 9537.; assay type: functional
[14] = system: Mus musculus; test: Compound was evaluated in vivo in urine sample collected over 24 hours for its concentration after 40 mg/kg peroral administration to mice; assay type: functional; conditions: route oral
Outline: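 Mice were dosed at 40 mg/kg, either orally with a blunt needle and syringe or intramuscularly, with separate groups for each route. Blood was drawn from the orbital sinus at 5, 15, 30, 60, 120 and 180 min. Urine was pooled over 24 h. Drug levels were measured by agar disk diffusion microbioassay with Salmonella enteritidis A9531 as the assay organism.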

[15] = Compound was tested for the dose to protect 50% of mice from lethal infection against Streptococcus pneumoniae after peroral administration to OF1-strain of female Swiss mice.; assay type: functional; conditions: po, read-out: PD50
Outline: (§1)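 Compounds dissolved in sterile water and given orally to female OF1 Swiss mice weighing 18-25 g, five mice per group.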

[16] = system: Escherichia coli; test: Compound was tested for the dose to protect 50% of mice from lethal infection against Escherichia coli A 15119 after peroral administration to OF1-strain of female Swiss mice.; assay type: functional; conditions: po, read-out: PD50; outline: as §1
[17] = system: Canis familiaris; test: Compound was evaluated in vivo in urine sample collected over 24 hours for its concentration after 25 mg/kg peroral administration to dogs.; conditions: route oral

S [µg/mL] | Structure (SMILES) | MIC [1] [µg/mL] | MIC [2] [µg/mL] | MIC [3] [µg/mL] | MIC [4] [µg/mL] | MIC [5] [µg/mL] | MIC [6] [µg/mL] | MIC [7] [µg/mL] | MIC [8] [µg/mL] | MIC [9] [µg/mL] | MIC [10] [µg/mL] | MIC [11] [µg/mL] | MIC [12] [µg/mL] | MIC [13] [µg/mL] | UR [14] [%] | ED50 [15] [mg/kg] | ED50 [16] [mg/kg] | UR [17] [%]
 | CC(CF)(CF)n1cc(C(=O)O)c(=O)c2cc(F)c(N3CC[C@H](N)C3)nc21.CS(=O)(=O)O | 0.5 | 8 | 4 | 0.5 | 2 | 125 | 0.25 | 16 | 4 | 16 | 0.5 | 2 | 8 |  |  |  | 
 | CC(C)(C)n1cc(C(=O)O)c(=O)c2cc(F)c(N3CC[C@H](N)C3)nc21 | 0.016 (≈ 0.0459 µM) | 0.25 (≈ 0.718 µM) | 0.002 (≈ 0.00574 µM) | 0.13 (≈ 0.373 µM) | 0.25 (≈ 0.718 µM) | 1 (≈ 2.87 µM) |  | 0.06 (≈ 0.172 µM) | 0.13 (≈ 0.373 µM) | 0.008 (≈ 0.023 µM) | 0.03 (≈ 0.0861 µM) | 0.03 (≈ 0.0861 µM) | 0.004 (≈ 0.0115 µM) | 10 | > 25 | 1.2 | 9
 | CS(=O)(=O)O.C[C@H]1C[C@H](N)CN1c1cc2c(cc1F)c(=O)c(C(=O)O)cn2C(C)(C)CF | 0.03 | 1 | 0.03 | 0.5 | 0.25 | 4 | 0.016 | 0.25 | 0.13 | 0.25 | 0.06 | 0.13 | 0.03 |  |  |  | 
 | C[C@H]1CN(c2cc3c(cc2F)c(=O)c(C(=O)O)cn3C(C)(C)CF)C[C@@H]1N | 0.008 (≈ 0.0211 µM) | 0.5 (≈ 1.32 µM) | 0.06 (≈ 0.158 µM) | 0.06 (≈ 0.158 µM) | 0.13 (≈ 0.343 µM) | 4 (≈ 10.5 µM) | 0.008 (≈ 0.0211 µM) | 0.25 (≈ 0.659 µM) | 0.06 (≈ 0.158 µM) | 0.25 (≈ 0.659 µM) | 0.03 (≈ 0.0791 µM) | 0.13 (≈ 0.343 µM) | 0.03 (≈ 0.0791 µM) |  |  |  | 
820 | CC(C)(C)n1cc(C(=O)O)c(=O)c2cc(F)c(N3CCNCC3)nc21 | 0.016 (≈ 0.0459 µM) | 0.5 (≈ 1.44 µM) | 0.25 (≈ 0.718 µM) | 0.06 (≈ 0.172 µM) | 0.06 (≈ 0.172 µM) | 8 (≈ 23 µM) | 0.016 (≈ 0.0459 µM) | 1 (≈ 2.87 µM) | 0.13 (≈ 0.373 µM) | 1 (≈ 2.87 µM) | 0.06 (≈ 0.172 µM) | 0.03 (≈ 0.0861 µM) | 0.06 (≈ 0.172 µM) |  |  |  | 
 | CC(CF)(CF)n1cc(C(=O)O)c(=O)c2cc(F)c(N3CC[C@H](N)C3)cc21.CS(=O)(=O)O | 0.008 | 0.25 | 0.13 | 0.016 | 0.13 | 4 | 0.001 | 0.5 | 0.03 | 0.5 | 0.06 | 0.13 | 0.06 |  |  |  | 
 | CC(CF)(CF)n1cc(C(=O)O)c(=O)c2cc(F)c(N3CCNCC3)nc21.Cl | 0.13 | 4 | 4 | 0.13 | 0.5 | 125 | 0.25 | 16 | 1 | 16 | 0.25 | 0.25 | 4 |  |  |  | 
 | CC(CF)(CF)n1cc(C(=O)O)c(=O)c2cc(F)c(N3CCNCC3)cc21.Cl | 0.13 | 1 | 2 | 0.06 | 0.5 | 16 | 0.06 | 1 | 0.13 | 8 | 0.25 | 0.13 | 1 |  |  |  | 
1600 | CC(C)(CF)n1cc(C(=O)O)c(=O)c2cc(F)c(N3CCNCC3)nc21.Cl | 0.13 | 1 | 0.5 | 0.13 | 0.25 | 16 | 0.13 | 2 | 0.25 | 0.5 | 0.25 | 0.25 | 0.25 |  |  |  | 

Structure (SMILES) | S [µg/mL] | MIC [1] [µg/mL] | MIC [2] [µg/mL] | MIC [3] [µg/mL] | MIC [4] [µg/mL] | MIC [5] [µg/mL] | MIC [6] [µg/mL] | MIC [7] [µg/mL] | MIC [8] [µg/mL] | MIC [9] [µg/mL] | MIC [10] [µg/mL] | MIC [11] [µg/mL] | MIC [12] [µg/mL] | MIC [13] [µg/mL] | UR [14] [%] | ED50 [15] [mg/kg] | ED50 [16] [mg/kg] | UR [17] [%]
CC(C)(C)n1cc(C(=O)O)c(=O)c2cc(F)c(N3CCNCC3)cc21 | 130 | 0.06 (≈ 0.173 µM) | 0.5 (≈ 1.44 µM) |  | 0.25 (≈ 0.72 µM) | 0.5 (≈ 1.44 µM) |  |  | 2 (≈ 5.76 µM) | 0.25 (≈ 0.72 µM) |  | 0.13 (≈ 0.374 µM) | 0.06 (≈ 0.173 µM) | 0.25 (≈ 0.72 µM) |  |  |  | 

— ChEMBL document CHEMBL1125733, “Fluoronaphthyridines and -quinolones as antibacterial agents. 3. Synthesis and structure-activity relationships of new 1-(1,1-dimethyl-2-fluoroethyl), 1-[1-methyl-1-(fluoromethyl)-2-fluoroethyl], and 1-[1,1-(difluoromethyl)-2-fluoroethyl] substituted derivatives” (J Med Chem, 1991)
